Experimental findings from ChEMBL document CHEMBL1147200, “Synthesis, structural characterization, and in vitro antitumor activity of novel N-(6-chloro-1,1-dioxo-1,4,2-benzodithiazin-3-yl)arylsulfonamides” (2007) are described below.

Usually GI50 stands for the concentration giving 50% growth inhibition. High values mean less potent growth inhibition, low ones more potent growth inhibition.

Type in all cases: functional
In experiment [1] the test system is A-427. Nature of the experiment: Cytotoxicity against human A427 cells after 96 hrs. To be noted: A-427, 96 h. The gist of the method: (§1)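 Cells plated in 96-well format, left 24 h, then given compound continuously for 96 h. Growth read by staining attached viable cells with crystal violet, washing, redissolving bound dye in 70% ethanol and reading OD at 570 nm. GI50 computed from dose–response data of 5 to 7 independent experiments.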

The test system of experiment [2] is RT-4. The experiment can be described thus: Cytotoxicity against human RT4 cells after 96 hrs. To be noted: RT-4, 96 h. A digest of the protocol: as §1
The nature of experiment [3]: Cytotoxicity against human LCLC103H cells after 96 hrs. To be noted: LCLC-103H. A digest of the protocol: as §1
For experiment [4], the system named is 5637. Nature of the experiment: Cytotoxicity against human 5637 cells after 96 hrs. To be noted: Homo sapiens, 5637, 96 h. A digest of the protocol:
as §1

In experiment [5] the test system is DAN-G. Nature of the experiment: Cytotoxicity against human DANG cells after 96 hrs. A digest of the protocol:
as §1

Experiment [6] deals with MCF7. The experiment can be described thus: Cytotoxicity against human MCF7 cells after 96 hrs. The note with it: MCF7, 96 h. A digest of the protocol:
as §1

Regarding `CCOC(=O)c1cc2c(cc1Cl)SC(N(c1ccc(OC)cc1)S(=O)(=O)c1ccc(Cl)cc1Cl)=NS2(=O)=O`, the GI50 is 4.1 µM in experiment [1]; 6.3 µM in experiment [2]; 2.8 µM in experiment [3]; 2.3 µM in experiment [4]; 3.1 µM in experiment [5]; 2.4 µM in experiment [6].

As for `CCOC(=O)c1cc2c(cc1Cl)SC(N(c1ccc(OC)cc1)S(=O)(=O)c1ccccc1)=NS2(=O)=O`, the GI50 is 7 µM in experiment [1]; 16.8 µM in experiment [2]; 9.3 µM in experiment [3]; 6.5 µM in experiment [4]; 7.6 µM in experiment [5]; 4.9 µM in experiment [6].

As for `O=C(Oc1cccc2cccnc12)c1cc2c(cc1Cl)SC(N(c1ccc(F)cc1)S(=O)(=O)c1ccc(Cl)cc1)=NS2(=O)=O`, the GI50 is 3.1 µM in experiment [1]; more than 20 µM in experiment [2]; 4.6 µM in experiment [3]; 6.2 µM in experiment [4]; 9.3 µM in experiment [5]; 3.2 µM in experiment [6].

Regarding `Cc1cc2c(cc1Cl)SC(N(c1ccccc1Cl)S(=O)(=O)c1ccc(Br)s1)=NS2(=O)=O`, the GI50 in experiment [1] was determined as 8.2 µM; in experiment [2], 28.6 µM; in experiment [3] it was 11.9 µM; in experiment [4], 7.5 µM; in experiment [5] it was 9.4 µM; in experiment [6], 6.5 µM.

In the case of `CCOC(=O)c1cc2c(cc1Cl)SC(N(c1ccccc1)S(=O)(=O)c1ccc(Cl)cc1)=NS2(=O)=O`, the GI50 in experiment [1] is 11.7 µM; in experiment [2], more than 20 µM; in experiment [3] it was more than 20 µM; in experiment [4], 14.3 µM; in experiment [5], 14.8 µM; in experiment [6] it was 9.8 µM.

With `COC(=O)c1cc2c(cc1Cl)SC(N(N(C)C)S(=O)(=O)c1ccc(Br)s1)=NS2(=O)=O`, the GI50 was 12 µM in experiment [1]; 18.5 µM in experiment [2]; 19.1 µM in experiment [3]; 13.7 µM in experiment [4]; 23.7 µM in experiment [5]; 10.9 µM in experiment [6].

Regarding `O=C(Oc1cccc2cccnc12)c1cc2c(cc1Cl)SC(N(c1ccc(F)cc1)S(=O)(=O)c1ccc(Br)s1)=NS2(=O)=O`, the concentration for 50% growth inhibition (GI50) in experiment [1] was 3.4 µM; in experiment [2] it was more than 20 µM; in experiment [3], 5.3 µM; in experiment [4] it was 5.1 µM; in experiment [5], 8.2 µM; in experiment [6], 3.2 µM.

Regarding `COC(=O)c1cc2c(cc1Cl)SC(N(N(C)C)S(=O)(=O)c1ccc(Cl)cc1)=NS2(=O)=O`, the GI50 in experiment [1] is 10.2 µM; in experiment [2], 18.5 µM; in experiment [3], 19.6 µM; in experiment [4], 12.6 µM; in experiment [5], 18.7 µM; in experiment [6], 8.7 µM.

For `CCOC(=O)c1cc2c(cc1Cl)SC(N(c1ccc(OC)cc1)S(=O)(=O)c1ccc(Cl)cc1)=NS2(=O)=O`, the GI50 worked out at 11.2 µM in experiment [1]; 23.1 µM in experiment [2]; 19.3 µM in experiment [3]; 11.9 µM in experiment [4]; 12.3 µM in experiment [5]; 8.1 µM in experiment [6].

In the case of `Cc1cc2c(cc1Cl)SC(N(N(C)C)S(=O)(=O)c1ccc(Cl)cc1)=NS2(=O)=O`, the GI50 in experiment [1] is 15.6 µM; in experiment [2], more than 20 µM; in experiment [3] it was more than 20 µM; in experiment [4] it was 19.2 µM; in experiment [5] it was 23.5 µM; in experiment [6] it was 12.3 µM.

Take `CCOC(=O)c1cc2c(cc1Cl)SC(N(c1ccc(F)cc1)S(=O)(=O)c1ccc(OC)cc1)=NS2(=O)=O`: the GI50 worked out at 8.4 µM in experiment [1]; 19 µM in experiment [2]; 17.5 µM in experiment [3]; 12.1 µM in experiment [4]; 12 µM in experiment [5]; 5.8 µM in experiment [6].

With `Cc1cc2c(cc1Cl)SC(N(c1ccc(Cl)cc1)S(=O)(=O)c1ccccc1)=NS2(=O)=O`, the 50% growth inhibitory concentration (GI50) turned out to be 9.2 µM in experiment [1]; 22 µM in experiment [2]; 12.4 µM in experiment [3]; 9.6 µM in experiment [4]; 9.9 µM in experiment [5]; 8.1 µM in experiment [6].
